Measurements gathered from unrelated publications.
Compare with care: the assays were run in different laboratories.
Target: Serine/threonine-protein kinase pim-2 (PIM2, Homo sapiens, UniProt Q9P1W9)

C#Cc1n[nH]c2c(-c3cn(C(C)c4ccccn4)c(=O)[nH]c3=O)cc(F)cc12 (stereo not drawn)  inhibition (enzyme activity; inhibitor; 1 µM): -1.5%
N#CC1(c2ccccn2)CCN(Cc2cc(C(=O)O)c(=O)n3ccccc23)CC1  remaining binding (cell-free assay; competition with immobilised ligand; 1 µM): 100%
C#Cc1n[nH]c2c(-c3cn([C@@H](C)c4ccccc4)c(=O)[nH]c3=O)cc(F)cc12  inhibition (enzyme activity; inhibitor; 0.1 µM): 3.2%
O=c1[nH]c2ccccc2n1C1CCN(Cc2ccc(-c3[nH]c4cc5ncnc5cc4nc3-c3ccccc3)cc2)CC1  remaining signal (cell-free assay; 0.5 µM): 111%
Cn1cncc1[C@](O)(COc1ccc(C#N)cc1-c1ccc(OC(F)(F)F)cc1)c1ccc(C#N)cc1  remaining binding (cell-free assay; competition with immobilised ligand; 1 µM): 84%
Nc1ncc(-c2nc(N3CCOCC3)nc(N3CCOCC3)n2)c(C(F)F)n1  remaining binding (binding; competition with immobilised ligand; 10 µM): 92%
CC(C)(C)c1cc(C=C(C#N)C#N)cc(Br)c1O  remaining activity (enzyme activity; inhibitor; 0.5 µM): 115%
COc1cc(Nc2ncc(F)c(Nc3ccc4c(n3)NC(=O)C(C)(C)O4)n2)cc(OC)c1OC  inhibition (binding; competition with immobilised ligand; 10 µM): 0%
Cn1cc(-c2cc(F)cc(N3CCn4c(cc5c4CCCC5)C3=O)c2CO)cc(Nc2ccc(N3CCN(C4COC4)CC3)cn2)c1=O  inhibition (enzyme activity; inhibitor; 0.1 µM): -1%
COc1ncccc1-c1cnn2ccc(N3CCN(C(=O)OC(C)C)CC3)nc12  remaining binding (binding; competition with immobilised ligand; 1 µM): 100%
Cc1nn(C)cc1-c1nc2c(N3CCN(Cc4ccc(Cl)cc4)CC3)c(Cl)cnc2[nH]1  remaining binding (binding; competition with immobilised ligand; 1 µM): 100%
Cn1cc(-c2cccc(N3CCc4c(sc5c4CC(C)(C)C5)C3=O)c2CO)cc(Nc2ccncn2)c1=O  inhibition (enzyme activity; inhibitor; 1 µM): 1%
